Laboratory results: ChEMBL document CHEMBL1926521, “Arylcyanoacrylamides as inhibitors of the Dengue and West Nile virus proteases” (Bioorg Med Chem, 2011)
Calls of active or inactive are those of the source. No cut-off for these calls is given here.

Assays:
Dengue virus [1] = assay: Inhibition of Dengue virus NS2B-NS3 protease expressed in Escherichia coli BL21 lambda (DE3) using Abz-NleKRRS-3-(NO2)Y as substrate at 50 uM preincubated for 15 mins before substrate addition measured up to 15 mins by spectrofluorimetry
How it was run: (§1)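 Single-concentration screen against His-tagged NS2B-NS3 protease (Ni²⁺-affinity purified from E. coli). Enzyme was 100 nM for Dengue or 150 nM for West Nile. Inhibitor at 50 µM was preincubated 15 min with enzyme, then internally quenched FRET substrate (final 50 µM) was added. Read at ex 320/em 405 nm for 15 min. Rate taken as RFU/s; % inhibition is the mean of triplicates.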

West Nile virus = assay: Inhibition of West Nile virus NS2B-NS3 protease expressed in Escherichia coli BL21 lambda (DE3) using Abz-GLKRGG-3-(NO2)Y as substrate at 50 uM preincubated for 15 mins before substrate addition measured up to 15 mins by spectrofluorimetry; how it was run: as §1
Prothrombin [2] = biological target: T1, Prothrombin (Homo sapiens, UniProt P00734); assay: Inhibition of human thrombin using Boc-VPR-AMC as substrate at 25 uM preincubated for 15 mins before substrate addition measured up to 10 mins by spectrofluorimetry
[3] = Inhibition of Dengue virus NS2B-NS3 protease expressed in Escherichia coli BL21 lambda (DE3) using Abz-NleKRRS-3-(NO2)Y as substrate compound preincubated for 15 mins before substrate addition measured up to 15 mins by spectrofluorimetry
[4] = Inhibition of West Nile virus NS2B-NS3 protease expressed in Escherichia coli BL21 lambda (DE3) using Abz-GLKRGG-3-(NO2)Y compound preincubated for 15 mins before substrate addition measured up to 15 mins by spectrofluorimetry
Prothrombin [5] = biological target: T1, Prothrombin; assay: Inhibition of human thrombin using Boc-VPR-AMC as substrate compound preincubated for 15 mins before substrate addition measured up to 10 mins by spectrofluorimetry
[6] = Selectivity ratio of Ki for human thrombin to Ki for Dengue virus NS2B-NS3 protease
[7] = Selectivity ratio of Ki for human thrombin to Ki for West Nile virus NS2B-NS3 protease
Dengue virus [8] = assay: Binding affinity to Dengue virus NS2B-NS3 protease catalytic center assessed as quenching of Trp50 intrinsic fluorescence
Dengue virus [9] = assay: Binding affinity to Dengue virus NS2B-NS3 protease catalytic center assessed as quenching of Trp50 intrinsic fluorescence in presence of aprotinin

Structure (SMILES)	inhibition (Dengue virus [1])	inhibition (West Nile virus)	inhibition (Prothrombin [2])	further results
N#C/C(=C\c1ccc(N2CCOCC2)o1)C(=O)NC1CC1	10.5%	24%	47%	Ki [3]: 184 µM; Ki [4]: > 200 µM; Ki (Prothrombin [5]): 23.4 µM
CN(C)c1ccc(/C=C/CC(C#N)C(=O)NC2CC2)cc1 (stereo unspecified)	9%	37%	6.7%	
CC(C)c1ccc(/C=C(\C#N)C(=O)NCC2CCCO2)cc1 (stereo unspecified)	28.2%	46.3%	14.4%	Ki [3]: 98.1 µM; Ki [4]: 101 µM; Ki (Prothrombin [5]): 165 µM; Activity (Dengue virus [8]): Active; Activity (Dengue virus [9]): inactive
N#C/C(=C\c1cccc(N2CCOCC2)c1)C(=O)NC1CC1	18.5%	20.5%	9.7%	
N#C/C(=C\c1ccccc1N1CCOCC1)C(N)=O	10.4%	7.7%	7.4%	
COc1ccc(/C=C(\C#N)C(=O)N[C@@H](CO)C(=O)NC2CC2)cc1	23%	31.7%	23.3%	
CC(=C\c1ccccc1)/C=C(\C#N)C(=O)NCC1CCCO1 (stereo unspecified)	36.8%	30.1%	28.7%	
C/C(=C(\C#N)C(N)=O)c1ccc(O)cc1	13.2%	22.7%	inactive	
N#CC(Cc1c[nH]c2ccccc12)C(N)=O (stereo unspecified)	inactive	inactive	inactive	
CN(C)c1ccc(/C=C(\C#N)C(=O)NC2CC2)cc1	22.6%	33.2%	23.7%	
N#C/C(=C\c1ccc(O)cc1)C(=O)NC1CC1	44.7%	57.3%	18.8%	
CN(C)c1ccc(/C=C(\C#N)C(=O)NCc2ccccn2)cc1	25.3%	21.3%	inactive	
N#C/C(=C\c1ccc(Br)o1)C(=O)NC1CC1	15.6%	23.9%	26.9%	
CC(C)c1ccc(/C=C(\C#N)C(=O)NC2CC2)cc1	18.2%	22.2%	17.9%	
CN(C)c1ccc(/C=C/C=C(\C#N)C(=O)NC2CC2)cc1	10.3%	17.1%	16.2%	
CN1CCN(C(=O)/C(C#N)=C/c2ccc(O)cc2)CC1	35.4%	35.1%	20.8%	

The next lines start with results.

inhibition (Dengue virus [1])	inhibition (West Nile virus)	inhibition (Prothrombin [2])	Structure (SMILES)	further results
51.7%	55%	24.4%	N#C/C(=C\c1ccc(O)cc1)C(N)=O	Ki [3]: 35.7 µM; Ki [4]: 44.6 µM; Ki (Prothrombin [5]): 102 µM; Ratio Ki [6]: 2.8; Ratio Ki [7]: 2.3
43.1%	28.8%	24.4%	CC(=O)Oc1ccc(/C=C(\C#N)C(N)=O)cc1	
30.2%	34.6%	20.5%	CC(=C\c1ccccc1)/C=C(\C#N)C(N)=O	
35.1%	46%	21.6%	CN(C)c1ccc(/C=C(\C#N)C(N)=O)cc1	
22.5%	16%	7.9%	N#C/C(=C\c1ccc(F)cc1)C(N)=O	
19.2%	22%	20%	COc1ccc(/C=C(\C#N)C(N)=O)cc1OC	
30.5%	43.8%	23%	COc1cc(/C=C(\C#N)C(N)=O)cc(I)c1O	
24.3%	24.6%	17.7%	N#C/C(=C\c1ccc(N2CCCC2)cc1)C(N)=O	
43.2%	42.9%	17.4%	COc1cc(/C=C(\C#N)C(N)=O)ccc1O	
20.3%	21.1%	21.4%	COC(=O)[C@H](CO)NC(=O)/C(C#N)=C/c1ccc(OC)cc1	
inactive	inactive	inactive	N#C/C(=C\c1cccnc1)C(N)=O	
inactive	inactive	inactive	N#C/C(=C\c1ccncc1)C(N)=O	
13.3%	20%	10.6%	N#C/C(=C\c1ccc(C#N)cc1)C(N)=O	
16.3%	12.3%	9.6%	COc1cccc(/C=C(\C#N)C(N)=O)c1	
19.7%	23.4%	16.7%	COc1ccc(/C=C(\C#N)C(N)=O)cc1	
